Screening data: PubChem BioAssay, several laboratories
Sampled rows, rich in hits. Any-hit rate of the full collection: about 3.1%.
CTSL1 counter = counter-screen for PFM18AAP inhibitors: inhibitors of F. hepatica cathepsin L1; actives 0.49% (n = 300,000); recombinant F. hepatica cathepsin L1, Z-Leu-Arg-MCA fluorescence; inhibition, % at 5.96 µM;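 active = inhibition above the mean of all tested compounds plus 3 SD, set per screening campaign, cut at about 17% in these data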;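 note: 0% = plate median of test compound wells and 100% = 1 µM Z-Phe-Ala-diazomethylketone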
HCV core dimer = HCV core protein dimerization inhibition. TR-FRET GST/Flag-core106 dimerization, 1536-well. inhibition, % at 5 µM. actives 0.33% (n = 300,000). AID 1899;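 active = inhibition above the mean of all tested compounds plus 3 SD, set per screening campaign, cut at about 45% in these data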
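Assay system: tagged HCV core106 pair (GST and Flag); medium: KF-containing HEPES buffer, pH 7.45, DTT, CHAPS, BSA; also added: Eu donor and XL665 acceptor anti-tag antibodies; dosing: 5 µM single dose; timing: compound-protein-antibody incubation 4 h at 22.5 °C; signal: TR-FRET 671 and 617 nm emission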
Myeloid diff 2 = compounds promoting myeloid differentiation. ER-HoxA9 myeloid progenitors, lysozyme-GFP differentiation, flow cytometry. calls only at 10 µM. actives 1% (n = 360,000). AID 624256;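 active = normalized GFP-positive differentiation at or above the plate's own cutoff, the solvent-only control mean plus 3 SD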;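 note: cells exposed to compound for four days before flow analysis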
NadD inh = inhibitors of Staphylococcus aureus NadD | purified NadD enzyme, colorimetric absorbance read-out | inhibition, % at 20 µM | actives 0.78% (n = 360,000); in the data active = inhibition above about 26%
PP5 inh = blocks human protein phosphatase 5 activity | P53041 | purified PP5c, OMFP substrate fluorescence | inhibition, % at 6.7 µM | actives 0.18% (n = 320,000);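 active = inhibition above the campaign's mean inhibition across all tested compounds plus 3 SD, cut at about 9.5% in these data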;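 note: 0% = DMSO only and 100% = 100 µM cantharidin control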
Target sequence (P53041 whole entry, looked up): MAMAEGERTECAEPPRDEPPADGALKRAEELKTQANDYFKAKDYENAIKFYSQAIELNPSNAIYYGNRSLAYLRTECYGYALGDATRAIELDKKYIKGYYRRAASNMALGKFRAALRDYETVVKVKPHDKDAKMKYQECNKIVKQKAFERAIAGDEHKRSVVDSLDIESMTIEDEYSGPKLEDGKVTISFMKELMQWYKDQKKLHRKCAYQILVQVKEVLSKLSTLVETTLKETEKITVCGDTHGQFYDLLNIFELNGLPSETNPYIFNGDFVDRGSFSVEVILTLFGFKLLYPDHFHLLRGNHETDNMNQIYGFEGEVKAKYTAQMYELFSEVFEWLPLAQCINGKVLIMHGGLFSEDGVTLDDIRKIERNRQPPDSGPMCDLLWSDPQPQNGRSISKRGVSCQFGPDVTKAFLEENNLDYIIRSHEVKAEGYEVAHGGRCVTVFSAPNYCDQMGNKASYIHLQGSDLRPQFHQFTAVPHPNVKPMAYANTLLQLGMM
PP1 inh = PP1-alpha (human) inhibition in PP5 counter-screen; actives 0.9% (n = 320,000); P62136; purified PP1alpha, OMFP fluorescence; inhibition, % at 6.7 µM; AID 2235;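 active = inhibition above the mean inhibition of all tested compounds plus 3 SD, computed separately for each screening campaign, cut at about 15% in these data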
NadD inh conf = confirmation of Staphylococcus aureus NadD inhibitors; purified S. aureus NadD, colorimetric enzyme assay; shares compounds with NadD inh; actives 13% (n = 2,000); inhibition, % at 20 µM; in the data active = inhibition mostly above about 42%, no sharp cut-off; inactive = mostly below about 42%
The depositor's hits bear a star.

Results for CCC1Sc2ccc(S(=O)(=O)CCC(=O)Nc3c(Cl)cc(OC)cc3OC)cc2NC1=O (stereo not drawn) ?
CTSL1 counter: 3; HCV core dimer: 15; Myeloid diff 2: inactive; NadD inh: -1; PP5 inh: 2; PP1 inh: 3

How did N#Cc1ccc(NC(=O)CSc2nc3[nH]c(=O)cc(O)c3s2)cc1 do in these assays?
Myeloid diff 2: inactive; NadD inh: -2; PP5 inh: 2; PP1 inh: 5

What do the screens show for `COc1ccc(C2=NN(C(=O)COC(=O)c3ccc(NC(=O)CC#N)cc3)C(c3ccco3)C2)cc1` (stereo not drawn)?
Myeloid diff 2: active; NadD inh: 37*; PP5 inh: 2; PP1 inh: 16*; NadD inh conf: 19

What do the screens show for `O=C(NCc1cccc(OC(F)(F)F)c1)c1cccc2c1C(=O)c1ccc(-c3ccc(F)cc3OCc3ccccc3)cc1S2(=O)=O`?
Myeloid diff 2: inactive; NadD inh: 48*; NadD inh conf: 33

What do the screens show for `CCn1c2ccccc2c2cc(NC(=O)CSc3nnc(-c4ccc(OC)cc4)n3N)ccc21`?
CTSL1 counter: 1; HCV core dimer: 6; Myeloid diff 2: inactive; NadD inh: 30*; PP5 inh: 1; PP1 inh: 8; NadD inh conf: 33

How did O=c1cc(-c2ccccc2)oc2cc(O)ccc12 do in these assays?
Myeloid diff 2: inactive; NadD inh: 1

How did N=c1c(C(=O)NCc2ccccc2)cc2c(=O)n3ccccc3nc2n1Cc1ccco1 do in these assays?
CTSL1 counter: -1; HCV core dimer: 24; Myeloid diff 2: inactive; NadD inh: 31*; PP5 inh: 4; PP1 inh: 6; NadD inh conf: 10

How did CCc1ccc(Nc2n[n+](-c3ccccc3)c(-c3ccc(C(=O)O)cc3)s2)cc1 do in these assays?
CTSL1 counter: 1; HCV core dimer: 3; Myeloid diff 2: inactive; NadD inh: 4; PP5 inh: 1; PP1 inh: 6

What do the screens show for `COC(=O)c1c(NC(=O)COC(=O)c2ccc(NC(=O)CC#N)cc2)sc2c1CCCCC2`?
CTSL1 counter: -1; HCV core dimer: 62*; Myeloid diff 2: inactive; NadD inh: 82*; PP5 inh: 1; PP1 inh: 13; NadD inh conf: 25

How did CCOc1cc(N2CCOCC2)c(OCC)cc1NC(=O)CSc1nc(N)cc(=O)[nH]1 do in these assays?
Myeloid diff 2: inactive; NadD inh: 3; PP5 inh: -2; PP1 inh: -1

How did CC1CCN(S(=O)(=O)c2ccc(C(=O)Nc3nnc(-c4ccco4)o3)cc2)CC1 do in these assays?
CTSL1 counter: 1; HCV core dimer: 4; Myeloid diff 2: inactive; NadD inh: 16; PP5 inh: 1; PP1 inh: 15

How did Cc1oc(-c2ccc(F)cc2)cc1-c1nn2c(-c3ccoc3C)nnc2s1 do in these assays?
CTSL1 counter: 1; HCV core dimer: 91*; Myeloid diff 2: inactive; NadD inh: 53*; PP5 inh: 3; PP1 inh: 15*; NadD inh conf: 16

How did CCCSC1=N/C(=C\C=C\c2ccco2)C(=O)S1 do in these assays?
CTSL1 counter: 1; HCV core dimer: 44; Myeloid diff 2: inactive; NadD inh: 40*; PP5 inh: 4; PP1 inh: 3; NadD inh conf: 24

How did COC(=O)C1CCN(C(=O)c2cc(-c3ccco3)nc3ccccc23)CC1 do in these assays?
Myeloid diff 2: inactive; NadD inh: 32*; NadD inh conf: 56*

Results for COc1ccc(NS(=O)(=O)c2cc(NC(=O)C3CC3)ccc2N2CCOCC2)cc1 ?
CTSL1 counter: -4; HCV core dimer: 11; Myeloid diff 2: inactive; NadD inh: 0; PP5 inh: 1; PP1 inh: -1

How did CSc1ccc(C(c2c(C(=O)O)[nH]c3ccccc23)c2c(C(=O)O)[nH]c3ccccc23)cc1 do in these assays?
CTSL1 counter: 1; HCV core dimer: 35; Myeloid diff 2: inactive; NadD inh: 37*; PP5 inh: 0; PP1 inh: 13; NadD inh conf: 48*

Results for COC(=O)CCC(=O)OC1(C)C(=O)C2=CN(CCCCO)C(c3ccc(OC)cc3)=CC2=C(Br)C1=O (stereo not drawn) ?
CTSL1 counter: 15; HCV core dimer: 2; PP5 inh: 9; PP1 inh: 3

How did CC(C)N(CCNC(=O)c1ccc(CS(=O)(=O)c2c(Cl)cccc2Cl)o1)Cc1ccccc1 do in these assays?
CTSL1 counter: 2; HCV core dimer: 3; Myeloid diff 2: inactive; NadD inh: -5; PP5 inh: 1; PP1 inh: -4

Results for COc1ccc(NS(=O)(=O)c2ccc3nc(COc4cccc5ccccc45)[nH]c3c2)cc1 ?
CTSL1 counter: 2; HCV core dimer: 24; Myeloid diff 2: inactive; NadD inh: 38*; PP5 inh: 8; PP1 inh: 7; NadD inh conf: 36

Results for Cc1csc(CN(C)C(=O)C2CCC(=O)N(Cc3ccc(Cl)cc3)C2)n1 (stereo not drawn) ?
CTSL1 counter: -3; HCV core dimer: -3; Myeloid diff 2: inactive; NadD inh: -1; PP5 inh: -3; PP1 inh: 0

How did Cc1cc(O)c(-c2n[nH]c3c2C(c2cccc(O)c2)N(Cc2cccnc2)C3=O)cc1Cl (stereo not drawn) do in these assays?
CTSL1 counter: 1; HCV core dimer: 10; Myeloid diff 2: inactive; NadD inh: 46*; PP5 inh: 8; PP1 inh: 17*; NadD inh conf: 46

Results for COc1ccc(-c2c3c([nH]c(=S)c2C#N)CCC3)cc1 ?
Myeloid diff 2: inactive; NadD inh: 36*; NadD inh conf: 17

Results for C/C(=N\Nc1ccc([N+](=O)[O-])cc1)c1ccc(C#N)cc1 ?
CTSL1 counter: 5; HCV core dimer: 4; Myeloid diff 2: inactive; NadD inh: 4; PP5 inh: 0; PP1 inh: -2

Results for Cc1[nH]c2ccccc2c1C(=O)C(=O)NC1CC1 ?
CTSL1 counter: -1; HCV core dimer: -11; NadD inh: -3; PP5 inh: 1; PP1 inh: 0

How did COc1ccccc1-c1coc2cc(OC(=O)N3CCOCC3)ccc2c1=O do in these assays?
CTSL1 counter: 3; HCV core dimer: 1; Myeloid diff 2: inactive; NadD inh: 0; PP5 inh: 0; PP1 inh: 0

How did CCOc1ccccc1CNC(=O)C1CCCN(c2ncnc3c2nc2n3CCCCC2)C1 (stereo not drawn) do in these assays?
CTSL1 counter: 3; HCV core dimer: 2; Myeloid diff 2: inactive; NadD inh: 5; PP5 inh: -2; PP1 inh: 3
